The text below walks through data of ChEMBL document CHEMBL1144047, “Design and synthesis of diketopiperazine and acyclic analogs related to the caprazamycins and liposidomycins as potential antibacterial agents” (2008).

Converted amounts (≈) assume the structure as drawn. Some results are limits rather than exact numbers.

What all share (assay type): functional
The subject of assay [1] is Staphylococcus aureus. Description: Antibacterial activity against Staphylococcus aureus Smith after 18 hrs by serial agar dilution method. In short, it runs like this: (§1)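 MIC determined by serial agar dilution on plain Mueller–Hinton agar; read after 18 h incubation at 37 °C.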
On the technique in general: In agar dilution the substance is mixed into plates at graded concentrations.

Assay [2] relates to Staphylococcus aureus. Description: Antibacterial activity against MDR-Staphylococcus aureus MS9610 after 18 hrs by serial agar dilution method. Summed up:
(§2)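 MIC by serial agar dilution on Mueller–Hinton agar (no supplement for staphylococci); plates read after 18 h incubation at 37 °C.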

Assay [3] has as its system Micrococcus luteus. Description: Antibacterial activity against Micrococcus luteus FDA16 after 18 hrs by serial agar dilution method. Summed up:
as §1

Assay [4] concerns Micrococcus luteus. Description: Antibacterial activity against Micrococcus luteus PCI1001 after 18 hrs by serial agar dilution method. Conditions: PCI1001, 18 h. In short, it runs like this:
as §1

The subject of the next assay is Bacillus subtilis. Put plainly: Antibacterial activity against Bacillus subtilis NRRLB-558 after 18 hrs by serial agar dilution method. Summed up:
as §1

The next assay has as its system Corynebacterium bovis. Put plainly: Antibacterial activity against Corynebacterium bovis 1810 after 18 hrs by serial agar dilution method. Summed up: as §1
Assay [5] deals with Mycolicibacterium smegmatis. Put plainly: Antibacterial activity against Mycobacterium smegmatis ATCC607 after 42 hrs by serial agar dilution method. Summed up: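 Serial agar dilution MIC using Mueller–Hinton agar containing 5% glycerol; growth read after 42 h at 37 °C.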
In the next assay the test system is Enterococcus faecalis. Put plainly: Antibacterial activity against Enterococcus faecalis NCTC-12201 after 18 hrs by serial agar dilution method. Summed up:
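MIC by serial agar dilution on Mueller–Hinton agar supplemented with 5% sheep blood; plates incubated 18 hours at 37 °C under 5% CO₂ before reading.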

The subject of assay [6] is Mycobacterium tuberculosis. Put plainly: Antibacterial activity against Mycobacterium tuberculosis H37Rv at 6.25 ug/ml by microplate Alamar blue assay. In short, it runs like this:
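M. tuberculosis H37Rv (ATCC 27294) grown in BACTEC 12B medium; microplate Alamar blue assay; growth inhibition rate recorded at 6.25 µg/mL.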
On the technique in general: Resazurin is reduced to fluorescent resorufin, in cell work by metabolically active cells.

Assay [7] concerns Staphylococcus aureus. Description: Antibacterial activity against methicillin-resistant Staphylococcus aureus 5 after 18 hrs by serial agar dilution method. Summed up:
as §2

What is called MIC is the least concentration at which growth counts as inhibited. Low readings indicate inhibition by little substance, high ones a need for much substance. As a reminder, the inhibition is the change of the read-out against control, counted positive when it falls. A low value points to a response near the control. Consider `NC[C@H]1O[C@@H](O[C@H]([C@H]2O[C@@H](n3ccc(=O)[nH]c3=O)[C@H](O)[C@@H]2O)[C@@H]2NC(=O)[C@@H](COC(=O)c3ccc(-c4ccccc4)cc3)NC2=O)[C@H](O)[C@@H]1O`, for which the MIC in the assay on Staphylococcus aureus [1], with Staphylococcus aureus [2], in the assay on Micrococcus luteus [3], against Micrococcus luteus [4], against Bacillus subtilis and in the assay with Corynebacterium bovis was greater than 100 µg/mL in each case. The MIC (in assay [5]; with Enterococcus faecalis) was greater than 100 µg/mL each time. The inhibition at 6.25 µg/mL in assay [6] was determined as 29%.

In the case of `NC[C@H]1O[C@@H](O[C@H]([C@H]2O[C@@H](n3ccc(=O)[nH]c3=O)[C@H](O)[C@@H]2O)[C@H](N)C(=O)N[C@H](COC(=O)c2ccc(-c3ccccc3)cc2)C(=O)O)[C@H](O)[C@@H]1O`, the MIC against Staphylococcus aureus [1], against Staphylococcus aureus [2], against Micrococcus luteus [3], against Micrococcus luteus [4], against Bacillus subtilis and against Corynebacterium bovis was greater than 100 µg/mL each time. The MIC in assay [5] was 100 µg/mL (≈ 140 µM); in the assay with Enterococcus faecalis it was greater than 100 µg/mL. This compound also came in with an inhibition at 6.25 µg/mL in assay [6] of 27%.

In the case of `CCCCCCCCCCCCCCCC(=O)OC[C@H](NC(=O)[C@@H](N)[C@H](O[C@@H]1O[C@H](CN)[C@@H](O)[C@H]1O)[C@H]1O[C@@H](n2ccc(=O)[nH]c2=O)[C@H](O)[C@@H]1O)C(=O)O`, the MIC in the assay with Staphylococcus aureus [1] came to 25 µg/mL (≈ 32.3 µM); in the assay on Staphylococcus aureus [2] it was 50 µg/mL (≈ 64.6 µM); against Staphylococcus aureus [7] it was 50 µg/mL (≈ 64.6 µM); against Micrococcus luteus [3], 50 µg/mL (≈ 64.6 µM); against Micrococcus luteus [4], 25 µg/mL (≈ 32.3 µM); with Bacillus subtilis it was 25 µg/mL (≈ 32.3 µM). The MIC in the assay with Corynebacterium bovis was found to be 12.5 µg/mL (≈ 16.2 µM); in [5], 100 µg/mL (≈ 129 µM); against Enterococcus faecalis, 50 µg/mL (≈ 64.6 µM). For the same compound, the inhibition at 6.25 µg/mL in [6] is 51%.

Take `NC[C@H]1O[C@@H](O[C@H]([C@H]2O[C@@H](n3ccc(=O)[nH]c3=O)[C@H](O)[C@@H]2O)[C@@H]2NC(=O)[C@H](COC(=O)c3ccc(-c4ccccc4)cc3)NC2=O)[C@H](O)[C@@H]1O`: the MIC is greater than 100 µg/mL with Staphylococcus aureus [1]; greater than 100 µg/mL against Staphylococcus aureus [2]; greater than 100 µg/mL in the assay on Micrococcus luteus [3]; 100 µg/mL (≈ 143 µM) against Micrococcus luteus [4]; greater than 100 µg/mL in the assay with Bacillus subtilis; greater than 100 µg/mL in the assay on Corynebacterium bovis. The MIC in assay [5] was 100 µg/mL (≈ 143 µM); against Enterococcus faecalis, greater than 100 µg/mL. Also, the inhibition at 6.25 µg/mL in [6] worked out at 48%.

`CCCCCCCCCCCCCCCC(=O)OC[C@@H](NC(=O)[C@@H](N)[C@H](O[C@@H]1O[C@H](CN)[C@@H](O)[C@H]1O)[C@H]1O[C@@H](n2ccc(=O)[nH]c2=O)[C@H](O)[C@@H]1O)C(=O)O`: the MIC in the assay with Staphylococcus aureus [1] was found to be 25 µg/mL (≈ 32.3 µM); against Staphylococcus aureus [2], 50 µg/mL (≈ 64.6 µM); against Staphylococcus aureus [7] it was 50 µg/mL (≈ 64.6 µM); in the assay on Micrococcus luteus [3], 50 µg/mL (≈ 64.6 µM); against Micrococcus luteus [4], 12.5 µg/mL (≈ 16.2 µM); against Bacillus subtilis, 25 µg/mL (≈ 32.3 µM). Moreover, the MIC in the assay on Corynebacterium bovis turned out to be 12.5 µg/mL (≈ 16.2 µM); in [5] it was 50 µg/mL (≈ 64.6 µM); in the assay with Enterococcus faecalis, 50 µg/mL (≈ 64.6 µM). 6.25 µg/mL produced 59% inhibition in assay [6].

For the compound `NC[C@H]1O[C@@H](O[C@H]([C@H]2O[C@@H](n3ccc(=O)[nH]c3=O)[C@H](O)[C@@H]2O)[C@H](N)C(=O)N[C@@H](COC(=O)c2ccc(-c3ccccc3)cc2)C(=O)O)[C@H](O)[C@@H]1O`, the MIC is greater than 100 µg/mL in the assay with Staphylococcus aureus [1]; greater than 100 µg/mL in the assay on Staphylococcus aureus [2]; greater than 100 µg/mL against Micrococcus luteus [3]; 50 µg/mL (≈ 69.9 µM) against Micrococcus luteus [4]; greater than 100 µg/mL in the assay on Bacillus subtilis; 100 µg/mL (≈ 140 µM) against Corynebacterium bovis. Also, the figures for the MIC (in assay [5]; in the assay with Enterococcus faecalis) were 100 µg/mL (≈ 140 µM) and greater than 100 µg/mL, respectively. In [6], this compound returned an inhibition at 6.25 µg/mL of 52%.

With `CCCCCCCCCCCCCCCC(=O)OC[C@@H]1NC(=O)[C@H]([C@H](O[C@@H]2O[C@H](CN)[C@@H](O)[C@H]2O)[C@H]2O[C@@H](n3ccc(=O)[nH]c3=O)[C@H](O)[C@@H]2O)NC1=O`, the MIC in the assay with Staphylococcus aureus [1] turned out to be 25 µg/mL (≈ 33.1 µM); with Staphylococcus aureus [2], 100 µg/mL (≈ 132 µM); with Staphylococcus aureus [7] it was 100 µg/mL (≈ 132 µM); with Micrococcus luteus [3], 25 µg/mL (≈ 33.1 µM); in the assay with Micrococcus luteus [4], 50 µg/mL (≈ 66.1 µM); in the assay on Bacillus subtilis it was 25 µg/mL (≈ 33.1 µM). For the same compound, the MIC in the assay on Corynebacterium bovis came to 50 µg/mL (≈ 66.1 µM); in assay [5] it was 100 µg/mL (≈ 132 µM); against Enterococcus faecalis, 100 µg/mL (≈ 132 µM). For the same compound, in assay [6], at 6.25 µg/mL the inhibition was 35%.

As to `NC[C@H]1O[C@@H](O[C@H]([C@H]2O[C@@H](n3ccc(=O)[nH]c3=O)[C@H](O)[C@@H]2O)[C@H](N)C(=O)N[C@@H](CO)C(=O)O)[C@H](O)[C@@H]1O`, the MIC against Staphylococcus aureus [1], in the assay with Staphylococcus aureus [2], in the assay with Micrococcus luteus [3], against Micrococcus luteus [4], in the assay with Bacillus subtilis and in the assay on Corynebacterium bovis was greater than 100 µg/mL in each case. For the same compound, the MIC in assay [5] is 100 µg/mL (≈ 187 µM); in the assay with Enterococcus faecalis, greater than 100 µg/mL.
